Assay outcomes from PubChem.
Rows were chosen to be rich in hits. Some 2.6% of all compounds tested hit in one or more screens of this group.
SENP1 inh = blocks the human SENP1 SUMO protease catalytic domain | hit rate 0.21% among 360,000 | inhibition, % at 10 µM | recombinant SENP1 catalytic domain, CyPet-SUMO1-YPet FRET cleavage;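 active = inhibition at least 30% at 10 µM, raw YFP signal under a set limit, fluorescence ratio 0.5 to 1.5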;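 note: 0% = enzyme with DMSO and 100% = no enzyme wells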
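Assay system: hSENP1 catalytic domain, recombinant. Amount: SENP1 enzyme, 20 pM final. Schedule: 50 min reaction, RT, dark. Technique: FRET, CFP and YFP emission. Control set: no-enzyme wells low, DMSO-plus-enzyme wells high control.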
SENP7 block = SENP7 protease inhibition; AID 434973; inhibition, % at 5 µM; hit rate 1.5% among 330,000; recombinant SENP7, Z-RLRGG-aminoluciferin luminescence, 40 min;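 active = inhibition above about 50% at the single test dose, limit read from the data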;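 note: plate controls were DMSO with enzyme for no effect and no enzyme buffer wells for full effect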
SENP6 block = inhibitors of human SENP6 protease; Q9GZR1; Recombinant SENP6 catalytic domain, aminoluciferin luminescence; inhibition, % at 10 µM; hit rate 1.8% among 330,000; AID 2599;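 active = inhibition above about 50% at the single tested dose, limit read from the data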;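 note: plate controls were DMSO wells with enzyme for no effect and DMSO wells lacking enzyme for full effect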
Platelet DG rel = modulates dense granule release in human platelets | human platelet-rich plasma, SFLLRN dense granule ATP release, luminescence | inhibition, %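 (compounds screened at 7.5 µM in platelet-rich plasma)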 | hit rate 0.22% among 300,000 | AID 1663;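 active = mean replicate score, as percent of positive control, at or above 50; inconclusive = mean below 50 but at least one replicate at or above 50; inactive = mean and every replicate below 50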
SENP8 block-1 = blocks the human protease SENP8. Q96LD8. purified SENP8, Z-RLRGG-aminoluciferin cleavage, luminescence. inhibition, % at 10 µM. hit rate 1.2% among 330,000. AID 2540; in the data active = inhibition above about 50%
Target sequence (Q96LD8 whole entry, looked up): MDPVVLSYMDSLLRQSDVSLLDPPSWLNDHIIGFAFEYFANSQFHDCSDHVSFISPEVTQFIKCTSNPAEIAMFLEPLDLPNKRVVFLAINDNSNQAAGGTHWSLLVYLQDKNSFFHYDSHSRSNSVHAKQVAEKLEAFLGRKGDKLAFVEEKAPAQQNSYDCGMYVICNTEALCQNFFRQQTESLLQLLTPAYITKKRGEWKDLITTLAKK
SENP8 block-2 = blocks human SENP8 cleavage of Nedd8 substrate; Q96LD8; recombinant SENP8, Nedd8 substrate fluorescence; inhibition, % at 20 µM; hit rate 0.64% among 360,000; AID 602440; in the data active = inhibition mostly above about 40%, no sharp cut-off; inactive = mostly below about 27%
SENP8 conf = human SENP8 inhibition, confirmed; shares compounds with SENP7 block; hit rate 40% among 6,200; AID 488912; Recombinant SENP8, Z-RLRGG-aminoluciferin luminescence, 60 min; inhibition, % at 12.5 µM;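 active = mean inhibition across replicates above about 50%, limit read from the data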
SENP6 confirm = confirmation of human SENP6 protease inhibitors; shares compounds with SENP7 block; recombinant SENP6, Z-RLRGG-aminoluciferin luminescence; inhibition, % at 12.5 µM; hit rate 58% among 6,200
SENP7 confirm = human SENP7 inhibition, confirmed. recombinant SENP7, Z-RLRGG-aminoluciferin luminescence, 40 min. inhibition, % at 12.5 µM. shares compounds with SENP7 block. hit rate 69% among 6,200
Casp3 SENP sel = selectivity test for SENP inhibitors: human caspase-3 inhibition. shares compounds with SENP7 block. purified caspase-3, Z-DEVD-aminoluciferin luminescence, 60 min. inhibition, % at 12.5 µM. hit rate 60% among 6,200. AID 488918;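 active = mean inhibition above about 50%, limit read from the data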;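 note: plate controls were enzyme with DMSO for no effect and wells without caspase-3 for full effect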
Target sequence (P42574 28-227 limits assumed): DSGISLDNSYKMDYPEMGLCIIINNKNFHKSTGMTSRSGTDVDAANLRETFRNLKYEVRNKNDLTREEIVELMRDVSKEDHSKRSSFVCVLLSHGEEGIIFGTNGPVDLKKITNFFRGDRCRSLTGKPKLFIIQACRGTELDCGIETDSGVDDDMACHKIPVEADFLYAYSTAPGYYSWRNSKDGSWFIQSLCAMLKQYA
Luc interf = counter-screen for SENP inhibitors: luminescence interference | hit rate 39% among 6,200 | shares compounds with SENP7 block | Pre-incubated SENP8/Z-RLRGG-aminoluciferin, luciferase luminescence interference | inhibition, % at 12.5 µM | AID 488919;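 active = mean inhibition above about 50% when retested at one dose, limit read from the data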;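 note: plate controls were DMSO wells with completed reaction for no effect and substrate without enzyme for full effect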
Active calls of the source: *; i = inactive; ? = inconclusive; . = not tested or not shown.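 Rule for the calls, unless noted: active = mean inhibition above about 50% in the one-dose retest (limit read from the data); inactive = the rest.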

SMILES	SENP1 inh	SENP7 block	SENP6 block	Platelet DG rel	SENP8 block-1	SENP8 block-2	SENP8 conf	SENP6 confirm	SENP7 confirm	Casp3 SENP sel	Luc interf
CC(C)CN(C(=O)COC(=O)CCC(=O)c1ccc(F)cc1)c1c(N)n(Cc2ccccc2)c(=O)[nH]c1=O	-4	-5	3	7	-3	-5	.	.	.	.	.
COc1cc(SC)ccc1C(=O)Nc1ccc2c(c1)OCCO2	0	81*	79*	4	63*	3	80*	81*	95*	75*	64*
Cc1cc(C2=NNC(=NC3CC3)SC2)c(C)n1-c1ccccc1F	-1	17	33	24	80*	-3	6	93*	100*	93*	60*
COc1cccc(/C=N/NC(=O)CNC(=O)C(c2ccccc2)c2ccccc2)c1O	-19	4	52*	14	43	-267	38	44	63*	59*	-3
COc1ccc(C)cc1NC(=O)C1CCN(S(=O)(=O)c2ccc3c(c2)NC(=O)CO3)CC1	0	5	5	-1	-4	6	.	.	.	.	.
Cn1ccnc1SCC(=O)c1ccc(O)cc1	1	40	55*	16	26	18	21	16	67*	80*	52*
CC(C)OC(=O)CC(=O)c1sc2nc3c(cc2c1N)CN(C)CC3	.	-8	54*	9	1	.	4	4	-7	1	-6
COc1ccc(-c2cc(=O)c3cc(OC)ccc3[nH]2)cc1	-1	81*	84*	27	74*	i	17	78*	96*	93*	-5
COc1ccccc1CCCNC(=O)C1CCC(=O)N(CCc2ccc(Cl)cc2)C1 (centres undefined)	0	3	-20	1	-1	-1	.	.	.	.	.
Cc1nc2ncccn2c1-c1csc(Nc2ccc(O)cc2)n1	3	-1	-7	0	7	-10	.	.	.	.	.
COCCNC(=O)c1noc2c1CCc1cc(OC)ccc1-2	1	11	17	-17	-3	9	.	.	.	.	.
Cc1ccc(NC(=O)c2nc(S(=O)(=O)Cc3ccccc3C)ncc2Cl)cc1C	3	-7	5	21	-1	12	.	.	.	.	.
CN(C)CCCN(C(=O)COc1ccccc1)c1nc2c(F)cccc2s1	2	61*	12	-5	-1	18	-29	-17	-7	-10	-12
O=c1c2ccccc2nnn1CSc1ccc2ccccc2n1	1	9	-1	2	5	21	.	.	.	.	.
O=C(O)CCC(=O)N1CN2CN(C(=O)CCC(=O)O)CC([N+](=O)[O-])(C2)C1	3	3	-15	4	-2	19	.	.	.	.	.
Cc1csc(NC(=O)COc2ccc3c(c2)CCC3)n1	-2	84*	82*	.	74*	6	81*	80*	96*	80*	46
COc1ccccc1-n1c(=O)oc2ccc(Cl)cc2c1=O	5	12	53*	.	40	4	53*	50*	55*	30	5
COC(=O)c1nn(-c2ccc3c(c2)OCO3)cc1O	-3	79*	72*	5	48	-265	67*	64*	90*	91*	72*
CCCc1cc(C(=O)NC2CCCCC2)no1	3	-4	-25	0	-10	16	.	.	.	.	.
O=C(N/N=C\c1ccc([N+](=O)[O-])s1)c1cncc(Br)c1	-2	15	70*	0	9	37	0	19	-7	4	4
CC(C)c1ccc(-n2nnnc2SCc2nc(N)nc(N)n2)cc1	-1	.	.	.	.	4	.	.	.	.	.
O=C(OCc1csc(-c2ccccc2)n1)c1ccccc1O	2	91*	92*	-6	88*	12	86*	92*	99*	82*	40
O=C(Nc1cccnc1)c1cc(-c2ccccc2)on1	2	69*	75*	-5	48	9	36	49	86*	75*	32
CC(=O)c1cccc(OCC(O)CN2CCN(C(=O)c3ccco3)CC2)c1 (centres undefined)	1	2	2	5	-2	14	.	.	.	.	.
CCOC(=O)Nc1ccc(NCc2ccc(F)cc2)nc1N	-29	47	68*	.	58*	-384	8	36	16	4	2
SMILES	SENP1 inh	SENP7 block	SENP6 block	Platelet DG rel	SENP8 block-1	SENP8 block-2	SENP8 conf	SENP6 confirm	SENP7 confirm	Casp3 SENP sel	Luc interf
CC(/C=N/NC(=O)c1cccc(F)c1)=C\c1ccccc1	1	79*	83*	-20	67*	-3	76*	78*	95*	82*	71*
Nc1c(C(=O)Nc2ccc(Cl)c(C(=O)O)c2)sc2nc3c(cc12)CCCC3	-28	-5	-10	7	-10	-389	.	.	.	.	.
O=C(CSc1ccsc1[N+](=O)[O-])Nc1cc(F)ccc1F	2	.	.	-7	.	8	.	.	.	.	.
CCCNC(=O)C1(C)CCCN(C(=O)c2cccc(C#N)c2)C1 (centres undefined)	4	.	.	.	.	20	.	.	.	.	.
O=C1c2ccccc2NC(c2cnc3ccccc3n2)N1O (centres undefined)	1	-1	72*	3	40	-169	12	12	7	12	-7
Clc1ccccc1Nc1nc2ccccc2o1	2	100*	95*	.	95*	4	-4	100*	103*	98*	97*
COc1ccccc1C(=O)CSc1nccn1C	-1	1	-10	1	-4	7	.	.	.	.	.
Cc1ccc(-n2ccc(=O)c(C(=O)Nc3ccc(S(=O)(=O)Nc4onc(C)c4C)cc3)n2)cc1	-8	-11	-10	0	-1	9	.	.	.	.	.
O=C(Nc1ccc(F)c([N+](=O)[O-])c1)c1ccc2c(c1)OCCO2	1	69*	57*	13	29	9	31	41	87*	61*	40
O=c1[nH]c(Cc2cccc(C(F)(F)F)c2)nc2ccccc12	2	-5	6	-6	2	13	.	.	.	.	.
Clc1ccc2nc(-c3ccccc3)cn2c1	0	97*	95*	19	92*	-147	4	86*	99*	91*	33
O=S(=O)(NC1CCCCC1NCc1ccco1)c1ccc(Cl)cc1 (centres undefined)	-2	92*	-22	4	-4	14	-4	2	9	6	-1
O=c1cc(-c2ccc(F)cc2)oc2ccccc12	0	8	16	8	-1	19	.	.	.	.	.
